Test results published in ChEMBL document CHEMBL1123730, “Synthesis and pharmacological evaluation of a new class of 2-(2-aminothiazol-4-yl)-2-hydrazonoacetamido cephalosporins” (J Med Chem, 1987).
≈ marks a conversion by molar mass, not a printed value.

What was measured:
[1] = Distribution (50 mg/kg) was determined in kidney 15 min after intravenous administration; format: ADME, organism-based; settings: read-out: Tissue distribution
How it was run: (§1)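 Wistar rats (200-250 g, groups of five) given 50 mg/kg in sterile water iv or im; killed at set times, lung, liver and kidney homogenized in 0.1 M pH 7.3 phosphate buffer (tissue:buffer 1:5). Drug assayed by agar diffusion on Nutrient Agar with E. coli ATCC 10536 (37 °C, 18 h); standards in phosphate buffer; detection limit 0.5 μg/mL; mean ± SEM.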

[2] = Distribution (50 mg/kg) was determined in kidney 5 min after intramuscular administration; format: ADME, organism-based; settings: im, read-out: Tissue distribution; how it was run: as §1
[3] = Distribution (50 mg/kg) was determined in kidney 60 min after intramuscular administration; format: ADME, organism-based; settings: im, read-out: Tissue distribution; how it was run: as §1
[4] = Distribution (50 mg/kg) was determined in liver 15 min after intramuscular administration; format: ADME, organism-based; settings: im, read-out: Tissue distribution; how it was run: as §1
[5] = Distribution (50 mg/kg) was determined in liver 5 min after intravenous administration; format: ADME, organism-based; settings: read-out: Tissue distribution; how it was run: as §1
[6] = Distribution (50 mg/kg) was determined in lung 120 min after intramuscular administration; format: ADME, organism-based; settings: im, read-out: Tissue distribution; how it was run: as §1
[7] = Distribution (50 mg/kg) was determined in lung 120 min after intravenous administration; format: ADME, organism-based; settings: in vivo, 2 h; how it was run: as §1
[8] = Distribution (50 mg/kg) was determined in lung 15 min after intramuscular administration; format: ADME, organism-based; settings: im, read-out: Tissue distribution; how it was run: as §1
[9] = Distribution (50 mg/kg) was determined in lung 15 min after intravenous administration; format: ADME, organism-based; settings: read-out: Tissue distribution; how it was run: as §1
[10] = Serum level was determined at 15 min after an intravenous administration of 50 mg/kg in rats; format: ADME, organism-based; design: dose 50 mg/kg, route intravenous; settings: rat, read-out: Serum level
How it was run: (§2)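 Dose 50 mg/kg in sterile water, iv or im, to Wistar rats 200-250 g, five per time point; killed at set intervals, blood centrifuged for serum. Antibiotic measured by agar diffusion on Nutrient Agar with E. coli ATCC 10536 (37 °C, 18 h), standards diluted in serum; detection limit 1 μg/mL. Mean ± SEM of five rats.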

[11] = Serum level was determined at 240 min after an intravenous administration of 50 mg/kg in rats; format: ADME, organism-based; design: dose 50 mg/kg, route intravenous; settings: rat, read-out: Serum level; how it was run: as §2
[12] = Serum level was determined at 240 min after intramuscular administration of 50 mg/kg in rats; format: ADME, organism-based; design: dose 50 mg/kg, route intramuscular; settings: rat, im, read-out: Serum level; how it was run: as §2
[13] = Serum level was determined at 30 min after an intravenous administration of 50 mg/kg in rats; format: ADME, organism-based; design: dose 50 mg/kg, route intravenous; settings: rat, read-out: Serum level; how it was run: as §2
[14] = Serum level was determined at 5 min after an intravenous administration of 50 mg/kg in rats; format: ADME, organism-based; design: dose 50 mg/kg, route intravenous; settings: rat, read-out: Serum level; how it was run: as §2
[15] = Serum level was determined at 60 min after intramuscular administration of 50 mg/kg in rats; format: ADME, organism-based; design: dose 50 mg/kg, route intramuscular; settings: rat, im, read-out: Serum level; how it was run: as §2
[16] = Serum level was determined at 120 min after intramuscular administration of 50 mg/kg in rats; format: ADME, organism-based; design: dose 50 mg/kg, route intramuscular; settings: rat, im, read-out: Serum level; how it was run: as §2
[17] = Half-life administered, intravenously; format: ADME, organism-based; settings: in vivo, iv
How it was run: (§3)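 Wistar rats (200-250 g, groups of five) given 50 mg/kg in sterile water iv or im; killed at 5-360 min, serum separated. Levels by agar diffusion bioassay, E. coli ATCC 10536 test organism, 37 °C 18 h, standards in serum (detection limit 1 μg/mL); elimination half-life derived from serum time course.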

Bacillus = experiment: Geometrical average of minimum bactericidal concentration was determined in isosensitest broth against Bacillus; format: functional
Escherichia coli [18] = experiment: Geometrical average of minimum bactericidal concentration was determined in isosensitest broth against Escherichia coli; format: functional
Escherichia coli [19] = experiment: Minimum inhibitory concentration against Escherichia coli ISM strain; format: functional
Neisseria perflava [20] = experiment: Geometrical average of minimum bactericidal concentration was determined in isosensitest broth against Neisseria perfl (1); format: functional
Neisseria perflava [21] = experiment: Geometrical average of minimum inhibitory concentration was determined in isosensitest broth against Neisseria perfl.; format: functional
Staphylococcus aureus = experiment: Geometrical average of minimum inhibitory concentration was determined in isosensitest broth against Staphylococcus; format: functional
Staphylococcus = experiment: Geometrical average of minimum bactericidal concentration was determined in isosensitest broth against Staphylococcus (P); format: functional
[22] = Geometrical average of minimum inhibitory concentration was determined in isosensitest broth against gram-positive strains.; format: functional
[23] = Distribution (50 mg/kg) was determined in lung 5 min after intramuscular administration; format: ADME, organism-based; settings: im, read-out: Tissue distribution; how it was run: as §1
[24] = Half-life administered, intramuscularly; format: ADME; settings: im; how it was run: as §3
Salmonella typhimurium = experiment: Minimum inhibitory concentration against Salmonella Typhimurium T.O was determined; format: functional, Salmonella enterica subsp. enterica serovar Typhimurium; settings: Salmonella enterica

Cn1nnnc1SCC1=C(C(=O)O)N2C(=O)[C@@H](NC(=O)/C(=N/N)c3csc(N)n3)[C@H]2SC1
concentration at 0.25 h [1]: 50600 ng/g
concentration at 5 min [2]: 6420 ng/g
concentration at 1 h [3]: 22900 ng/g
concentration at 0.25 h [4]: 15400 ng/g
concentration at 5 min [5]: 43200 ng/g
concentration at 2 h [6]: ≤ 5000 ng/g
Tissue distribution [7]: Undetectable
concentration at 0.25 h [8]: 10700 ng/g
concentration at 0.25 h [9]: 17500 ng/g
concentration at 0.25 h [10]: 137 µg/mL
concentration at 4 h [11]: 3.65 µg/mL
concentration at 4 h [12]: 10.2 µg/mL
concentration at 0.5 h [13]: 87.2 µg/mL
concentration at 5 min [14]: 231 µg/mL
concentration at 1 h [15]: 64.4 µg/mL
concentration at 2 h [16]: 32.9 µg/mL
half-life [17]: 45 min
MBC (Bacillus): 50 µg/mL (≈ 101 µM)
MBC (Escherichia coli [18]): 1.01 µg/mL (≈ 2.03 µM)
MIC (Escherichia coli [19]): 1.1 µg/mL (≈ 2.22 µM)
MBC (Neisseria perflava [20]): < 0.09 µg/mL
MIC (Neisseria perflava [21]): < 0.09 µg/mL
MIC (Staphylococcus aureus): 6.69 µg/mL (≈ 13.5 µM)
MBC (Staphylococcus): 50 µg/mL (≈ 101 µM)
MIC [22]: 4.95 µg/mL (≈ 9.97 µM)
concentration at 5 min [23]: ≤ 5000 ng/g
half-life [24]: 69 min
MIC (Salmonella typhimurium): 1.1 µg/mL (≈ 2.22 µM)
